Experimental data collected from several papers.
Lines come from different studies, so protocols differ.
CTSL: Procathepsin L (CTSL, Homo sapiens, UniProt P07711)
Adra1b: Alpha-1B adrenergic receptor (Adra1b, Rattus norvegicus, UniProt P15823)
XDH: Xanthine dehydrogenase/oxidase (XDH, Bos taurus, UniProt P80457)
PRKAA1: 5'-AMP-activated protein kinase catalytic subunit alpha-1 (PRKAA1, Homo sapiens, UniProt Q13131)

| SMILES | target | read-out | action | technique | concentration | inhibition |
| --- | --- | --- | --- | --- | --- | --- |
| O=C(Oc1cncc(Cl)c1)c1cc2cc(Cl)ccc2[nH]1 | CTSL | enzyme activity | inhibitor | – | 10 µM | 3% |
| CCOC(=O)c1ccc(OC(=O)CCCCCNC(=N)N)cc1 | CTSL | enzyme activity | inhibitor | – | 10 µM | 0% |
| CC(C)N1CCC[C@H]1CNC(=O)c1cn(C2CCCC2)c(=O)c2c1c1ccccc1n2C | Adra1b | ligand displacement | – | radioligand | 10 µM | -10% |
| C#Cc1n[nH]c2c(-c3cn([C@@H](C)c4ccccn4)c(=O)[nH]c3=O)cc(F)cc12 | Phosphatidylinositol 4-kinase beta (PI4KB, Homo sapiens, UniProt Q9UBF8) | enzyme activity | inhibitor | – | 0.1 µM | 9.3% |
| CC[C@H](NC(=O)OCc1ccccc1)C(=O)N[C@H](C(=O)N[C@@H](CC(C)C)C(=O)N(C)N(C#N)CCC(N)=O)C(C)(C)C | CTSL | enzyme activity | inhibitor | – | 50 µM | 100% |
| CC(C)Cn1cnc2c(N)nc3ccccc3c21 | Adra1b | ligand displacement | – | radioligand | 10 µM | 40% |
| NC(=O)Cc1ccccc1 | XDH | enzyme activity | inhibitor | absorbance | 200 µg/mL | 17.1% |
| Cn1cc(-c2cccc(N3CCc4c(sc5c4CC(C)(C)C5)C3=O)c2CO)cc(Nc2ccncn2)c1=O | PRKAA1 | enzyme activity | inhibitor | – | 1 µM | 1% |
| CC(C)C[C@H](NC(=O)[C@H]1O[C@@H]1C(=O)O)C(=O)NCCCCN=C(N)N | CTSL | enzyme activity | inhibitor | – | 50 nM | 84% |
| Cn1cc(-c2cc(F)cc(N3CCn4c(cc5c4CCCC5)C3=O)c2CO)cc(Nc2ccc(N3CCN(C4COC4)CC3)cn2)c1=O | Sphingosine kinase 2 (SPHK2, Homo sapiens, UniProt Q9NRA0) | enzyme activity | inhibitor | – | 0.1 µM | -10% |
| COc1cc(Nc2ncc(F)c(Nc3ccc4c(n3)NC(=O)C(C)(C)O4)n2)cc(OC)c1OC | PRKAA1 | binding | – | competition with immobilised ligand | 10 µM | 74% |
| CN(C)C(=O)COC(=O)Cc1ccc(OC(=O)c2ccc(NC(=N)N)cc2)cc1 | CTSL | enzyme activity | inhibitor | – | 10 µM | 2% |
| C[C@H](C(=O)N[C@H]1COc2ccccc2[C@@H]1S(C)(=O)=O)c1ccc(F)cc1 | XDH | enzyme activity | inhibitor | – | 10 µM | 10% |
